Assay results taken from ChEMBL document CHEMBL4261570, “Design, Synthesis and Preliminary Antimicrobial Evaluation of N-Alkyl Chain Tethered C-5 Functionalized Bis-Isatins” (Medchemcomm, 2017).
pIC50: −log10 of the molar value. Active and inactive are the calls of the source. The rule behind the calls is not given here.

What was measured:
Trichomonas vaginalis [1] = assay: Antiparasitic activity against Trichomonas vaginalis assessed as parasite growth inhibition at 50 uM after 24 hrs by hemacytometer relative to control; type: functional; details: read-out: GI
Outline: (§1)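 G3 strain cultured in TYM Diamond's medium in 15 mL tubes, with compound in DMSO. Controls were untreated and 0.1% DMSO. After 24 h, cells were counted by hemacytometer and normalized to the DMSO controls. Screening was at 50 μM. IC50 came from titrations of 5–40 μM with variable-slope regression, 4 independent trials on different days, and was then re-confirmed.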

Giardia intestinalis [2] = assay: Antiparasitic activity against Giardia lamblia WB trophozoites assessed as parasite growth inhibition at 50 uM after 48 hrs by ATP bioluminescence-based CellTiter-Glo luminescent cell viability assay relative to control; type: functional; details: Giardia duodenalis; for inhibition of growth at 50 µM: read-out: GI
Outline: (§2)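 Trophozoites kept axenically in TYI-S-33 with penicillin and streptomycin. Each well held 5000 trophozoites and was incubated 48 h at 37 °C under anaerobic conditions in a GasPak pouch. Read-out was CellTiter-Glo ATP luminescence. Controls were 0.5% DMSO vehicle and 30 μM metronidazole. Primary screen at 50 μM in duplicate; hits were those above 50% inhibition. EC50 came from triplicate 8-point series (0.39–50 μM) and dose-response curves.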

Entamoeba histolytica = assay: Antiparasitic activity against Entamoeba histolytica HM-1:IMSS trophozoites assessed as parasite growth inhibition at 50 uM after 48 hrs by ATP bioluminescence-based CellTiter-Glo luminescent cell viability assay relative to control; type: functional; details: for inhibition of growth at 50 µM: read-out: GI; outline: as §2
Trichomonas vaginalis [3] = assay: Antiparasitic activity against Trichomonas vaginalis assessed as parasite growth inhibition after 24 hrs by hemacytometer; type: functional, organism-based; outline: as §1
Aspergillus parasiticus [4] = assay: Antifungal activity against Aspergillus parasiticus NRRL5862 assessed as fungal growth at 500 uM after 24 hrs by microtiter plate liquid bioassay (reference value: 100%); type: functional
Outline: (§3)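 A. parasiticus grown at 35 °C on PDA. Liquid assay in RPMI 1640, 3 × 104 to 5 × 10^4 CFU per mL, triplicate wells, 35 °C. Compounds in DMSO (<2% in media). No-treatment wells carry matched DMSO. Wells scored visually 0–4 versus the no-treatment control: 0 clear, 1 25%, 2 50%, 3 75%, 4 no reduction. Scoring follows CLSI M38-A.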

Aspergillus parasiticus [5] = assay: Antifungal activity against Aspergillus parasiticus NRRL5862 assessed as fungal growth at 500 uM after 48 hrs by microtiter plate liquid bioassay (reference value: 100%); type: functional; outline: as §3
Saccharomyces cerevisiae [6] = assay: Antifungal activity against Saccharomyces cerevisiae BY4741 assessed as fungal growth at 500 uM after 24 hrs by microtiter plate liquid bioassay (reference value: 100%); type: functional
Saccharomyces cerevisiae [7] = assay: Antifungal activity against Saccharomyces cerevisiae BY4741 assessed as fungal growth at 500 uM after 48 hrs by microtiter plate liquid bioassay (reference value: 100%); type: functional
[8] = test system: Lacticaseibacillus rhamnosus; assay: Toxicity in Lactobacillus rhamnosus ATCC 53103 at 100 uM measured after overnight incubation by disc diffusion method; type: organism-based, GG; details: in vivo
Outline: (§4)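 Grown in Lactobacilli MRS at 37 °C under anaerobic conditions. Blank 6 mm discs were soaked 20 min at room temperature in a 100 μM working dilution in medium. Discs were placed on streaked agar alongside DMSO vehicle and antibiotic discs (levofloxacin, gentamicin), incubated overnight at 37 °C, and zones of inhibition measured in mm.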

[9] = test system: Limosilactobacillus reuteri; assay: Toxicity in Lactobacillus reuteri ATCC 23272 at 100 uM measured after overnight incubation by disc diffusion method; type: organism-based; details: in vivo; outline: as §4
[10] = test system: Lactobacillus acidophilus; assay: Toxicity in Lactobacillus acidophilus ATCC 43560 at 100 uM measured after overnight incubation by disc diffusion method; type: organism-based; details: in vivo; outline: as §4
Escherichia coli = assay: Toxicity in Escherichia coli K-12 MG1655 at 100 uM measured after overnight incubation by disc diffusion method; type: organism-based, K-12 substr. MG1655; details: in vivo
Outline: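 Grown in Luria broth at 37 °C under aerobic conditions. Blank 6 mm discs were soaked 20 min at room temperature in a 100 μM working dilution in medium. Discs were placed on streaked agar alongside DMSO vehicle and antibiotic discs (levofloxacin, gentamicin), incubated overnight at 37 °C, and inhibition zones measured in mm.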

Giardia intestinalis [11] = assay: Antiparasitic activity against Giardia lamblia WB trophozoites assessed as parasite growth inhibition after 48 hrs by ATP bioluminescence-based CellTiter-Glo luminescent cell viability assay; type: functional, organism-based; details: Giardia duodenalis; outline: as §2
Naegleria fowleri = assay: Antiparasitic activity against Naegleria fowleri KUL trophozoites assessed as parasite growth inhibition after 48 hrs by ATP bioluminescence-based CellTiter-Glo luminescent cell viability assay; type: functional, organism-based
Outline: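 Strain KUL trophozoites cultured axenically in Nelson's medium with 10% FBS at 37 °C. Each well held 10 000 trophozoites, incubated under aerobic conditions without the anaerobe pouch. Read-out was CellTiter-Glo luminescence. Positive control was 50 μM amphotericin B. Hits were serially diluted in triplicate, 8 points from 0.39 to 50 μM, and EC50 was taken from dose-response curves.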

Saccharomyces cerevisiae [12] = assay: Antifungal activity against Saccharomyces cerevisiae BY4741 assessed as decrease in fungal survival at 500 uM after 48 to 72 hrs by YPD plate-based assay; type: functional, organism-based
Outline: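 At the end of the 500 μM SG-liquid microtiter assay, the entire well contents were spread onto YPD recovery plates. Plates were cultured a further 48 to 72 h at 30 °C to judge fungal survival.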

Compound | inhibition of growth at 50 µM (Trichomonas vaginalis [1]) | inhibition of growth at 50 µM (Giardia intestinalis [2]) | growth inhibition (GI) (Entamoeba histolytica) | pIC50 (Trichomonas vaginalis [3]) | Activity (Aspergillus parasiticus [4]) | Activity (Aspergillus parasiticus [5]) | Activity (Saccharomyces cerevisiae [6]) | Activity (Saccharomyces cerevisiae [7]) | Activity [8] | Activity [9] | Activity [10] | Activity (Escherichia coli) | inhibition of growth at 50 µM (Entamoeba histolytica) | pIC50 (Giardia intestinalis [11]) | pIC50 (Naegleria fowleri) | growth inhibition (GI) (Giardia intestinalis [2]) | Activity (Saccharomyces cerevisiae [12])
O=C1C(=O)N(CCCN2C(=O)C(=O)c3cc(Br)ccc32)c2ccccc21 | 100% | 19.3% | inactive | 5.43 | 100% | 100% | 25% | 50% | Non-Toxic | Non-Toxic | Non-Toxic | Non-Toxic |  |  |  |  | 
O=C1C(=O)N(CCCCCN2C(=O)C(=O)c3cc(Cl)ccc32)c2ccccc21 | 100% | 100% |  |  |  |  |  |  | Non-Toxic | Non-Toxic | Non-Toxic | Non-Toxic | 100% | 4.62 | 4.83 |  | 
O=C1C(=O)N(CCCCCN2C(=O)C(=O)c3cc(F)ccc32)c2ccccc21 | 100% |  | inactive |  | 100% | 100% | 50% | 75% | Non-Toxic | Non-Toxic | Non-Toxic | Non-Toxic |  |  | 4.56 | inactive | 
CCCCCCCCCCCCCCCCOP(=O)([O-])OCC[N+](C)(C)C [MILTEFOSINE] |  |  |  |  |  |  |  |  |  |  |  |  |  |  | 4.26 |  | 
O=C1C(=O)N(CCCCBr)c2ccccc21 | 89.8% | 20.9% |  |  | 75 - 100% | 100% | 0% | 50% | Non-Toxic | Non-Toxic | Non-Toxic | Non-Toxic | 8.47% |  | 4.84 |  | 
O=C1C(=O)N(CCCN2C(=O)C(=O)c3cc(F)ccc32)c2ccccc21 | 100% | 100% | inactive | 4.90 |  |  |  |  | Non-Toxic | Non-Toxic | Non-Toxic | Non-Toxic |  | 4.54 |  |  | 
C[C@@H]1[C@H](O)[C@@H](C)/C=C/C=C/C=C/C=C/C=C/C=C/C=C/[C@H](O[C@@H]2O[C@H](C)[C@@H](O)[C@H](N)[C@@H]2O)C[C@@H]2O[C@](O)(C[C@@H](O)C[C@@H](O)[C@H](O)CC[C@@H](O)C[C@@H](O)CC(=O)O[C@H]1C)C[C@H](O)[C@H]2C(=O)O [AMPHOTERICIN B] |  |  |  |  |  |  |  |  |  |  |  |  |  |  | 6.70 |  | 
O=C1C(=O)N(CCCCN2C(=O)C(=O)c3cc(Br)ccc32)c2ccccc21 | 100% |  | inactive | 4.60 |  |  |  |  | Non-Toxic | Non-Toxic | Non-Toxic | Non-Toxic |  |  |  | inactive | 
O=C1C(=O)N(CCCCCCCCBr)c2ccccc21 | 100% | 100% | inactive |  | 75 - 100% | 100% | 0% | 0% | Non-Toxic | Non-Toxic | Non-Toxic | Non-Toxic |  | 4.74 |  |  | inactive
O=C1C(=O)N(CCCCCCBr)c2ccccc21 | 86.6% | 98.9% | inactive |  | 75 - 100% | 100% | 0% | 0% | Non-Toxic | Non-Toxic | Non-Toxic | Non-Toxic |  | 4.61 |  |  | inactive
O=C1C(=O)N(CCCCCN2C(=O)C(=O)c3ccccc32)c2ccccc21 | 90.9% | 94.3% |  |  |  |  |  |  | Non-Toxic | Non-Toxic | Non-Toxic | Non-Toxic | 100% | 4.59 |  |  | 
O=C1C(=O)N(CCN2C(=O)C(=O)c3cc(Cl)ccc32)c2ccccc21 | 78.8% | 3.82% |  | 4.82 | 100% | 100% | 25% | 50% | Non-Toxic | Non-Toxic | Non-Toxic | Non-Toxic | 73.6% |  | 4.55 |  | 
O=C1C(=O)N(CCBr)c2ccccc21 | 62.5% | 47.2% |  |  | 75 - 100% | 100% | 25% | 75% | Non-Toxic | Non-Toxic | Non-Toxic | Non-Toxic | 7.23% |  | 4.63 |  | 
O=C1C(=O)N(CCCCCCCCN2C(=O)C(=O)c3ccccc32)c2ccccc21 | 30.3% | 80.7% |  |  |  |  |  |  | Non-Toxic | Non-Toxic | Non-Toxic | Non-Toxic | 100% | 4.42 |  |  | 
